Assay results from different studies.
Protocols differ between the studies behind these lines.
CDK19 with cyclin C: Cyclin-dependent kinase 19, with cyclin C (CDK19, Homo sapiens, UniProt Q9BWU1)
CDK19: Cyclin-dependent kinase 19 (CDK19, Homo sapiens, UniProt Q9BWU1)

target	effect on	mode	method	concentration	measurement	value	Structure (SMILES)
CDK19 with cyclin C	enzyme activity	inhibitor	radiometric	1 µM	remaining activity	94%	CC(C)(C)c1nc(-c2cccc(NS(=O)(=O)c3c(F)cccc3F)c2F)c(-c2ccnc(N)n2)s1
CDK19	binding	–	–	1 µM	remaining binding	100%	F[C@@H]1CCN(c2nccc(-c3cnn4ncccc34)n2)C1
CDK19 with cyclin C	enzyme activity	inhibitor	–	10 µM	remaining activity	98.1%	Cc1sc(C(=O)NC2COC2)cc1-n1cc(NC(=O)Nc2c(F)cccc2Cl)cn1
CDK19	binding	–	competition with immobilised ligand	0.5 µM	remaining binding	13%	C[C@@H]1CN(c2ccc3ncc(-c4ccc5[nH]nc(C6CC6)c5c4)n3n2)C[C@H](C)O1
CDK19 with cyclin C	enzyme activity	inhibitor	–	5 µM	remaining activity	96.2%	O=C(Nc1cnn(-c2csc(C(=O)NC3COC3)c2)c1)Nc1c(F)cccc1Cl
CDK19	binding	–	competition with immobilised ligand	2 µM	inhibition	> 85%	CN1CCN(C(=O)c2ccc3cc(CCNc4ccnc5ccc(C#N)cc45)ccc3c2)CC1
CDK19	enzyme activity	inhibitor	–	23.5 nM	remaining activity	31%	Cc1ccc(C(=O)Nc2ccc(CN3CCN(C)CC3)c(C(F)(F)F)c2)cc1C#Cc1cnc2cccnn12
CDK19 with cyclin C	enzyme activity	inhibitor	radiometric	1 µM	remaining activity	98%	CC(C)(C)c1nc2c(s1)c1nc(N)ncc1c1ccc(NS(=O)(=O)c3c(F)cccc3F)c(F)c12
CDK19	binding	–	–	1 µM	remaining binding	97%	C[C@@H]1CCN(c2nccc(-c3cnn4ncccc34)n2)C1
